Drawing on ChEMBL document CHEMBL1127613, “Synthesis and pharmacological properties of 11-hydroxy-3-(1',1'-dimethylheptyl)hexahydrocannabinol: a high-affinity cannabinoid agonist” (1994), this text covers ED50 for 3 molecules.

Assay type in all cases: functional
Assay [1] concerns Mus musculus. The experiment in a line: Compound was evaluated for reduction of rectal temperature at 60 min in mouse when administered intravenously. To be noted: iv, 1 h. The procedure, abridged:
(§1)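 Mice given the analog by intravenous injection, then run through a tetrad. Spontaneous activity is scored at 5–15 min, tail-flick at 20 min, rectal temperature at 60 min and ring immobility at 90 min after injection. ED50 comes from log dose–response linear regression over n = 4–7 active doses, with standard error estimated by ALLFIT.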

Assay [2] concerns Mus musculus. The assay can be described thus: Compound was evaluated for inhibition of spontaneous activity at 5-15 min in mouse when administered intravenously. Conditions: iv. The essentials: as §1
Assay [3] relates to Mus musculus. The experiment in a line: Compound was evaluated for production of ring immobility at 90 min in mouse when administered intravenously. Conditions: iv, 1.5 h. The procedure, abridged: as §1
Assay [4] concerns Mus musculus. The experiment in a line: Compound was evaluated for inhibition of tail-flick response at 20 min in mouse when administered intravenously. To be noted: iv. The procedure, abridged: as §1

`CCCCCCC(C)(C)c1cc(O)c2c(c1)OC(C)(C)[C@H]1CC[C@H](CO)C[C@H]21`: the ED50 in the assay on Mus musculus [1] came out at 6.9 mg/kg; with Mus musculus [2] it was 0.77 mg/kg; in the assay with Mus musculus [3], 2.5 mg/kg; in the assay on Mus musculus [4], 0.58 mg/kg.

For the molecule `CCCCCCC(C)(C)c1cc(O)c2c(c1)OC(C)(C)[C@@H]1CC[C@@H](CO)C[C@@H]21`, the median effective dose (ED50) turned out to be 0.037 mg/kg in the assay with Mus musculus [1], 0.0054 mg/kg with Mus musculus [2], 0.027 mg/kg with Mus musculus [3] and 0.0018 mg/kg in the assay with Mus musculus [4].

Turning to `CCCCCc1cc(O)c2c(c1)OC(C)(C)C1CCC(C)=C[C@@H]21` (single isomer, unassigned) [DRONABINOL], the ED50 in the assay on Mus musculus [1] was 1.42 mg/kg; with Mus musculus [2], 1.01 mg/kg; with Mus musculus [3], 1.51 mg/kg; in the assay with Mus musculus [4] it was 1.42 mg/kg.

In general, ED50 refers to the dose at which the effect has come halfway, by size or by number of responders.
